Measurements from different studies.
Lines come from different studies, so protocols differ.
CDK16: Cyclin-dependent kinase 16 (CDK16, Homo sapiens, UniProt Q00536)
CDK16 with cyclin Y: Cyclin-dependent kinase 16, with cyclin Y (CDK16, Homo sapiens, UniProt Q00536)

`C=CC(=O)N1CCC[C@@H](n2nc(-c3ccc(Oc4ccccc4)cc3)c3c(N)ncnc32)C1` has an inhibition of 10% (CDK16; enzyme activity, inhibitor; 1 µM).
For `COc1ccc2oc(-c3ccc4nc(N)oc4c3)c/c(=N\c3ccccc3NC(=O)CCN)c2c1`, the remaining binding was 107% (CDK16 with cyclin Y; binding; 1 µM).
`CC(C)S(=O)(=O)c1ccc2nccc(Nc3ccc4sc(C5CCCC5)nc4c3)c2c1` gave an activity vs control of 106% (CDK16 with cyclin Y; enzyme activity, inhibitor; 1 µM).
`Cc1cc(O)c(-c2ccc([C@@H](C)CN(C)C)cc2)c2c1[nH]c(=O)c1sccc12` has an inhibition of -12.9% (CDK16; enzyme activity, inhibitor; 0.1 µM).
With `COc1ccc2[nH]c3c4[nH]c5ccc(OC)cc5c4c4c(c3c2c1)C(=O)NC4=O` the remaining binding was 99% (CDK16; binding; 1 µM).
`CO[C@@H]1[C@H](N(C)C(=O)c2ccccc2)C[C@H]2O[C@]1(C)n1c3ccccc3c3c4c(c5c6ccccc6n2c5c31)C(=O)NC4` gave an inhibition of 5% (CDK16; enzyme activity, inhibitor; 1 µM).
With `CCCCC(=O)Nc1ccc(-c2ccc3ncn(CCC)c(=O)c3c2)cn1` the remaining binding was 90% (CDK16; binding, competition with immobilised ligand; 0.5 µM).
`N#Cc1ccc(NC(=O)Nc2ccccc2)cc1` has a remaining binding of 68% (CDK16; cell-free assay, competition with immobilised ligand; 25 µM).
The remaining binding of `Cc1ccc(NC(=O)c2ccnc(C(F)(F)F)c2)cc1-c1cc(OCCO)nc(N2CCOCC2)c1` is reported as 100% (CDK16; binding; 1 µM).
